Laboratory results from ChEMBL document CHEMBL3877289, “New family of antimicrobial agents derived from 1,4-naphthoquinone” (Eur J Med Chem, 2016).
In brackets after ≈: the same amount, converted by molar mass.

Assays:
Klebsiella pneumoniae = test: Antibacterial activity against Klebsiella pneumoniae PCM1 after 20 hrs by microbroth dilution method; format: functional; conditions: PCM1, 20 h
Procedure, shortened: (§1)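 MIC by broth microdilution in Mueller–Hinton broth. Strains were pre-grown 24h at 37 °C with shaking at 180 rpm. Inoculum was 5x10^5 CFU/ml, exposed 20 h at 37 °C to compound (0.001 – 5 mg/ml, DMSO solvent). MIC was the lowest concentration inhibiting observable growth. Tetracycline served as reference. Triplicate.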

Staphylococcus aureus = test: Antibacterial activity against Staphylococcus aureus ATCC 6538 after 20 hrs by microbroth dilution method; format: functional; conditions: ATCC 6538, 20 h; procedure, shortened: as §1
Pseudomonas aeruginosa = test: Antibacterial activity against Pseudomonas aeruginosa PCM 2562 after 20 hrs by microbroth dilution method; format: functional; conditions: PCM 2562, 20 h; procedure, shortened: as §1
Salmonella bongori = test: Antibacterial activity against Salmonella bongori PCM 2552 after 20 hrs by microbroth dilution method; format: functional; conditions: PCM 2552, 20 h; procedure, shortened: as §1
Escherichia coli = test: Antibacterial activity against Escherichia coli ATCC 8739 after 20 hrs by microbroth dilution method; format: functional; conditions: ATCC 8739, 20 h; procedure, shortened: as §1
Enterobacter cloacae = test: Antibacterial activity against Enterobacter cloacae PCM 2569 after 20 hrs by microbroth dilution method; format: functional; conditions: PCM 2569, 20 h; procedure, shortened: as §1
[1] = Hemolytic activity in human erythrocytes at 1 to 250 ug/mL incubated for 1 hr; format: ADME, cell-based, Erythrocyte; conditions: read-out: Activity
Procedure, shortened: (§2)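 Human blood was collected into citrate dextrose anticoagulant. Erythrocytes were spun at 500×g for 10 min at 4 °C, then washed in PBS (10 mM phosphate, pH 7.5; 150 mM NaCl) until the supernatant was clear, and resuspended at 2%. 450 µl of suspension was mixed with compound in 50 µl DMSO (1 - 250 µg/ml), incubated 1h at 37 °C, spun at 5000×g for 10 min, and supernatant A415 was read. Controls: tetracycline and chloramphenicol negative, Triton X-100 (1%) positive.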

[2] = Hemolytic activity in human erythrocytes at 60 ug/mL incubated for 1 hr; format: ADME, cell-based, Erythrocyte; conditions: read-out: Activity; procedure, shortened: as §2
Enterococcus faecalis = test: Antibacterial activity against Enterococcus faecalis PCM 2673 after 20 hrs by microbroth dilution method; format: functional; conditions: PCM 2673, 20 h; procedure, shortened: as §1
Proteus vulgaris = test: Antibacterial activity against Proteus vulgaris PCM 2668 after 20 hrs by microbroth dilution method; format: functional; conditions: PCM 2668, 20 h; procedure, shortened: as §1

MIC (Klebsiella pneumoniae) | MIC (Staphylococcus aureus) | MIC (Pseudomonas aeruginosa) | MIC (Salmonella bongori) | MIC (Escherichia coli) | MIC (Enterobacter cloacae) | MIC (Enterococcus faecalis) | MIC (Proteus vulgaris) | Structure (SMILES) | hemolysis at 1 h [1] | hemolysis at 1 h, 60 ug/mL [2]
250 µg/mL (≈ 849 µM) | 15.6 µg/mL (≈ 53 µM) | 250 µg/mL (≈ 849 µM) | 250 µg/mL (≈ 849 µM) | 250 µg/mL (≈ 849 µM) | 250 µg/mL (≈ 849 µM) | – | – | COc1ccc(C2=CC(=O)c3ccccc3C2=O)c(OC)c1 | ≤ 2% | –
500 µg/mL (≈ 1450 µM) | 500 µg/mL (≈ 1450 µM) | 500 µg/mL (≈ 1450 µM) | 500 µg/mL (≈ 1450 µM) | 500 µg/mL (≈ 1450 µM) | 500 µg/mL (≈ 1450 µM) | – | – | COc1cc2ccc(C3=CC(=O)c4ccccc4C3=O)cc2cc1OC | – | –
250 µg/mL (≈ 858 µM) | 7.8 µg/mL (≈ 26.8 µM) | 250 µg/mL (≈ 858 µM) | 250 µg/mL (≈ 858 µM) | 250 µg/mL (≈ 858 µM) | 250 µg/mL (≈ 858 µM) | – | – | Cc1cc(N(C)C)ccc1C1=CC(=O)c2ccccc2C1=O | ≤ 2% | 2%
62.5 µg/mL (≈ 225 µM) | 125 µg/mL (≈ 451 µM) | 250 µg/mL (≈ 901 µM) | 125 µg/mL (≈ 451 µM) | 125 µg/mL (≈ 451 µM) | 250 µg/mL (≈ 901 µM) | – | 250 µg/mL (≈ 901 µM) | CN(C)c1ccc(C2=CC(=O)c3ccccc3C2=O)cc1 | – | –
250 µg/mL (≈ 1000 µM) | 62.5 µg/mL (≈ 251 µM) | 250 µg/mL (≈ 1000 µM) | 250 µg/mL (≈ 1000 µM) | 250 µg/mL (≈ 1000 µM) | 250 µg/mL (≈ 1000 µM) | – | – | O=C1C=C(Nc2ccccc2)C(=O)c2ccccc21 | – | –

Continued, compound first:

Structure (SMILES) | MIC (Klebsiella pneumoniae) | MIC (Staphylococcus aureus) | MIC (Pseudomonas aeruginosa) | MIC (Salmonella bongori) | MIC (Escherichia coli) | MIC (Enterobacter cloacae) | MIC (Enterococcus faecalis) | MIC (Proteus vulgaris) | hemolysis at 1 h [1] | hemolysis at 1 h, 60 ug/mL [2]
COc1cc(OC)c(C2=CC(=O)c3ccccc3C2=O)c(OC)c1 | 250 µg/mL (≈ 771 µM) | 250 µg/mL (≈ 771 µM) | 250 µg/mL (≈ 771 µM) | 250 µg/mL (≈ 771 µM) | 250 µg/mL (≈ 771 µM) | 250 µg/mL (≈ 771 µM) | – | – | – | –
O=C1C=CC(=O)c2ccccc21 [NAPHTHOQUINONE] | 250 µg/mL (≈ 1580 µM) | 31.2 µg/mL (≈ 197 µM) | 125 µg/mL (≈ 790 µM) | 125 µg/mL (≈ 790 µM) | 125 µg/mL (≈ 790 µM) | 250 µg/mL (≈ 1580 µM) | 125 µg/mL (≈ 790 µM) | – | – | –
O=C1C=C(N[C@@H](Cc2c[nH]c3ccccc23)C(=O)O)C(=O)c2ccccc21 | 500 µg/mL (≈ 1390 µM) | 62.5 µg/mL (≈ 173 µM) | 500 µg/mL (≈ 1390 µM) | 500 µg/mL (≈ 1390 µM) | 500 µg/mL (≈ 1390 µM) | 500 µg/mL (≈ 1390 µM) | 500 µg/mL (≈ 1390 µM) | 500 µg/mL (≈ 1390 µM) | – | –
O=C1C=C(N2CCC[C@H]2C(=O)O)C(=O)c2ccccc21 | 250 µg/mL (≈ 922 µM) | 31.2 µg/mL (≈ 115 µM) | 250 µg/mL (≈ 922 µM) | 250 µg/mL (≈ 922 µM) | 250 µg/mL (≈ 922 µM) | 250 µg/mL (≈ 922 µM) | 250 µg/mL (≈ 922 µM) | 500 µg/mL (≈ 1840 µM) | – | –
O=C1C=C(N[C@@H](C(=O)O)c2ccccc2)C(=O)c2ccccc21 | 500 µg/mL (≈ 1630 µM) | 250 µg/mL (≈ 814 µM) | 500 µg/mL (≈ 1630 µM) | 500 µg/mL (≈ 1630 µM) | 500 µg/mL (≈ 1630 µM) | 500 µg/mL (≈ 1630 µM) | 500 µg/mL (≈ 1630 µM) | – | – | –
